Experimental data published in ChEMBL document CHEMBL1157406, “Cytotoxic metabolites from the fungal endophyte Alternaria sp. and their subsequent detection in its host plant Polygonum senegalense” (J Nat Prod, 2008).
pIC50: −log10 of the molar value.

Assays:
[1] = biological target: Insulin-like growth factor 1 receptor (Homo sapiens, UniProt P08069); test: Inhibition of recombinant IGF1R phosphorylation transfected in mouse embryonic fibroblast
In short: (§1)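 Mouse embryonic fibroblasts stably transfected with FLT3 or IGF1-R; 90 min pretreatment with 10 µM staurosporine, compound 90 min at 37 °C. Stimulation with FLT3-ligand 5 min (FLT3) or IGF1 3 min (IGF1-R). Lysates captured on antibody-coated plates; autophosphorylation detected with antiphosphotyrosine PY99.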

[2] = biological target: T1, Receptor-type tyrosine-protein kinase FLT3 (Homo sapiens, UniProt P36888); test: Inhibition of recombinant FLT3 phosphorylation transfected in mouse embryonic fibroblast; in short: as §1
T1 sequence (P36888 whole entry): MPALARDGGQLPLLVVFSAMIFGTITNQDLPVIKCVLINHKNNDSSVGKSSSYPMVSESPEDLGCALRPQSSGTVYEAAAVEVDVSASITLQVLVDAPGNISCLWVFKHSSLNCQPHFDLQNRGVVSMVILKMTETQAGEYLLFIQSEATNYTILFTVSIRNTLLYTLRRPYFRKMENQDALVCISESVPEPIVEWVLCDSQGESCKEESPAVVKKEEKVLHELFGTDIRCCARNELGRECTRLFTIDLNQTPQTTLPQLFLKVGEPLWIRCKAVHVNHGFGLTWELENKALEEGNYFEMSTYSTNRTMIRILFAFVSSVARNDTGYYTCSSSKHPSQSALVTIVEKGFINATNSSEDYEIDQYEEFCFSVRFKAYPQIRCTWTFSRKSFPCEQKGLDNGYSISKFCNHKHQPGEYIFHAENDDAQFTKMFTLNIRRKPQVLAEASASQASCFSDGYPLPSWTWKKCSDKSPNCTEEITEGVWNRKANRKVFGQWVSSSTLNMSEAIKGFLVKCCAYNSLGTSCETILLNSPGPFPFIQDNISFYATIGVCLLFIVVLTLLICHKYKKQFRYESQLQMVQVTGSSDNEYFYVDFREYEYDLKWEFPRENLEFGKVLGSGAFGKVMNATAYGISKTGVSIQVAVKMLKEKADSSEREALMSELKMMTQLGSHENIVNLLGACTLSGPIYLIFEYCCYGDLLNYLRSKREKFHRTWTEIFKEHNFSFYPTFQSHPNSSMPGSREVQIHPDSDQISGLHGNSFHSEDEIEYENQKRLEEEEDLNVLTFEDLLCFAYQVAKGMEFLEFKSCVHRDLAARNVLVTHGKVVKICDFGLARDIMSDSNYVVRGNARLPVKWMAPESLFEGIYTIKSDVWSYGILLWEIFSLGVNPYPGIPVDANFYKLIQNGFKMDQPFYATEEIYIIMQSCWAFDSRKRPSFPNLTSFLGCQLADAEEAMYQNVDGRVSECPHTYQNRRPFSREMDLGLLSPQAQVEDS

Insulin-like growth factor 1 receptor, sequence (P08069 31-736 limits assumed): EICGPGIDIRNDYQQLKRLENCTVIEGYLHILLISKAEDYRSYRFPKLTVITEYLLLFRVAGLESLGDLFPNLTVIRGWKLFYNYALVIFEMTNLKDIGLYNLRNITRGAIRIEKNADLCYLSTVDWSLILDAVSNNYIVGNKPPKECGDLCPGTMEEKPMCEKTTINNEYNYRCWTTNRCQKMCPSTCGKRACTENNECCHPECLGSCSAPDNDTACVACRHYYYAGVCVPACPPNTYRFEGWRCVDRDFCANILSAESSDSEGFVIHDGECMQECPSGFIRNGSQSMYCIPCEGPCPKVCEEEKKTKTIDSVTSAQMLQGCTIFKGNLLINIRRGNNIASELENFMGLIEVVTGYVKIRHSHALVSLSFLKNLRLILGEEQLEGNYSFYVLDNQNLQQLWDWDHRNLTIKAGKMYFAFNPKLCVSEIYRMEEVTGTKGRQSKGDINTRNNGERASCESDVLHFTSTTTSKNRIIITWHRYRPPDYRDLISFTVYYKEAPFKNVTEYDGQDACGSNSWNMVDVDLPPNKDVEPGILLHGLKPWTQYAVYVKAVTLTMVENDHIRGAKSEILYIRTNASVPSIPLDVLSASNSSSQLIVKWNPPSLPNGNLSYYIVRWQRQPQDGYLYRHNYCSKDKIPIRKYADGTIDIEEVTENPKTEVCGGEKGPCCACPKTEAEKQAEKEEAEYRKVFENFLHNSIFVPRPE
Insulin-like growth factor 1 receptor, sequence (P08069 741-1367 limits assumed): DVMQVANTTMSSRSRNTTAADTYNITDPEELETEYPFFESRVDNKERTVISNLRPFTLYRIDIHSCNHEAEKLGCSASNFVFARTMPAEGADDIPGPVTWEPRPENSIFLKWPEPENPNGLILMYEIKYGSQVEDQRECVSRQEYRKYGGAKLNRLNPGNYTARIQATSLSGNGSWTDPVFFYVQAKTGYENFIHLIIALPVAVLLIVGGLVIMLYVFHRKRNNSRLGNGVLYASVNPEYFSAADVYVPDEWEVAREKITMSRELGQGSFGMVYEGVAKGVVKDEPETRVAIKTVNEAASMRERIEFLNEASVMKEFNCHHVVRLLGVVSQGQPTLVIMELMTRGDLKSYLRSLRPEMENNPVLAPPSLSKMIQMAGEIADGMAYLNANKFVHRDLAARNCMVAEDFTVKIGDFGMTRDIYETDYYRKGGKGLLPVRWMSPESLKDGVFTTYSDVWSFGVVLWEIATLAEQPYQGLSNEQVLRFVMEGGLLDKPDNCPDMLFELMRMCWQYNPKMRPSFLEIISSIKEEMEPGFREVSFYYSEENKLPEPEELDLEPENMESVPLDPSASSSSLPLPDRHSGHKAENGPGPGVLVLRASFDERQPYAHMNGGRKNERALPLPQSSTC

Compound: Cc1cc(O)cc2oc(=O)c3c(O)cc(O)cc3c12 [ALTERNARIOL]
- pIC50 [1]: 5.41
- pIC50 [2]: 5.41
